KCNK3 inh: human KCNK3 channel inhibition, primary screen; AID 602410; 340,000 tested, 0.84% active; B-score at 10 µM; CHO-KCNK3 thallium flux, FluxOR fluorescence; active compounds read low; O14649;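 active = B-score under library mean minus 4 SD, starting fluorescence ratio at most library mean plus 5 SD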;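 note: more negative B-score means stronger inhibition of thallium flux through KCNK3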
Target sequence (O14649 whole entry, looked up): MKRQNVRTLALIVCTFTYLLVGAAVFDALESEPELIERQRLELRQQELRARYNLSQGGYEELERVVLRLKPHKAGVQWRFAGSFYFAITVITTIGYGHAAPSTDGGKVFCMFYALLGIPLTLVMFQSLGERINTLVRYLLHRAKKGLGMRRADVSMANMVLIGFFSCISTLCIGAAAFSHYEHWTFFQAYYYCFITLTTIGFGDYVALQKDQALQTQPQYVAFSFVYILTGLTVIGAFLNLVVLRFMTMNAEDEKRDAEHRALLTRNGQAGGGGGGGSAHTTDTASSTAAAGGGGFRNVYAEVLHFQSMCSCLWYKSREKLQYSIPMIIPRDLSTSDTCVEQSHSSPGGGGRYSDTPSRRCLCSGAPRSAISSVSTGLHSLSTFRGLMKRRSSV
Kir21 inh: inhibitors of mouse Kir2.1 inward-rectifier potassium channel. HEK293-Kir2.1, FluxOR thallium flux fluorescence; active compounds read low. B-score at 10 µM. P35561. 310,000 tested, 0.85% active;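 active = fluorescence ratio B-score at or below minus 3 SD of library scores, with starting-brightness B-score within 2 SD, cut at about -4.2 in these data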;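 note: channel flux triggered by added potassium and thallium sulfate stimulus; B-score of peak minus minimum fluorescence over baseline after thallium stimulus; more negative B-score means stronger Kir2.1 block with less thallium influx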
KCNQ1 pot: potentiators or activators of human KCNQ1 potassium channel; B-score at 10 µM; AID 2648; CHO-K1 KCNQ1, thallium flux FluxOR fluorescence; active compounds read high; 310,000 tested, 0.35% active; P51787;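 active = fluorescence ratio B-score, a plate-corrected score, at least three library SD, with initial intensity B-score within 5 SD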
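System: CHO-K1 cells stably expressing KCNQ1 / Medium: assay buffer for compound exposure, DMSO matched across wells / Reagent: thallium- and potassium-containing depolarizing buffer / Compound: one concentration, matched DMSO / Incubation: 20 min compound pretreatment at room temperature / Measured by: kinetic FluxOR fluorescence, 10 s baseline plus 110 s post-stimulus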
KCNQ1 inh: inhibitors of human KCNQ1 potassium channel; 310,000 tested, 1.3% active; B-score at 10 µM; P51787; CHO-K1 KCNQ1, FluxOR thallium flux fluorescence; active compounds read high;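 active = compounds whose thallium flux B-score, printed positive for inhibition, exceeds three library SD while starting fluorescence stays within three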;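 note: channel opened by potassium depolarization with thallium stimulus after 20 min compound exposure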
hERG protect: compounds protecting human hERG from proarrhythmic drug block; Q12809; CHO-hERG, FluxOR thallium flux, dofetilide IC70 present; activation (rescue from dofetilide block), less the hit threshold, % at 10 µM; 310,000 tested, 0.51% active;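 active = activation above the mean of controls blocked by dofetilide plus 5 SD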;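 note: thallium influx through hERG after potassium depolarization seen as dye fluorescence rise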
KCNK9 inh: inhibitors of human KCNK9 two-pore domain potassium channel; 310,000 tested, 1.2% active; HEK293 KCNK9, FluxOR thallium flux fluorescence; active compounds read low; Q9NPC2; B-score at 10 µM;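 active = ratio B-score over 3 SD below the library mean, with starting fluorescence within 5 SD of its mean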;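 note: negative B-score means less thallium flux so channel inhibition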
An asterisk follows results filed as active; i = inactive; / = not tested or not shown. An excerpt weighted towards active compounds, which were near 3.8% of everything screened.

SMILES | KCNK3 inh | Kir21 inh | KCNQ1 pot | KCNQ1 inh | hERG protect | KCNK9 inh
Cc1ccc(C)c(N2CCN(C(=O)CCc3nc(-c4ccccc4Cl)no3)CC2)c1 | i | / | / | / | / | /
C/C(=N\NC(=O)c1cccc(N/N=C(\C)c2cc(O)ccc2O)c1)c1cc(O)ccc1O | i | -0.72 | i | i | -27 | i
Cc1nc(SCC(=O)c2ccccc2)c(C#N)c(-c2ccco2)c1C(=O)NCc1ccco1 | i | 0.21 | i | 6* | -14 | i
CC1(C)CC(=O)C=C(Nc2ccc(Cl)cc2)C1 | i | 1.7 | i | i | -2 | i
COc1cc(NC(=S)NC(=O)CC(C)C)ccc1NC(=O)c1cc2ccccc2o1 | i | -0.05 | i | i | -5 | i
CC1=NN(c2ccc(C)c(C)c2)C(=O)C1C(c1cccc(O)c1)C1C(=O)N(c2ccc(C)c(C)c2)N=C1C (configuration not stated) | i | 1.8 | i | i | -6 | -9.8*
CN(Cc1ccccc1)C(=O)COc1ccccc1Cl | i | -0.08 | i | i | -4 | i
COC(=O)C1=C(C)N=c2s/c(=C/c3ccoc3)c(=O)n2C1c1ccccc1 (configuration not stated) | i | -1.2 | i | 9* | -18 | i
CCc1ccc(Nc2n[n+](-c3ccccc3)c(-c3c(Cl)cccc3Cl)s2)cc1 | i | -1.3 | i | i | -25 | i
Cc1ccccc1NC(=O)CCN1CCCCCC1 | i | 0.54 | i | i | 4.8* | i
CCCCOc1ccc(C(=O)N/N=C/c2cn[nH]c2-c2ccc(OC)c(OC)c2)cc1 | i | 0.71 | i | i | -16 | i
Cc1nn(-c2ccc(N3CCOCC3)nn2)c(C)c1CCC(=O)Nc1ccc(F)cc1 | i | 0.17 | i | i | -6 | i
C(=N\NC(=Nc1ccccc1)c1ccccn1)/c1ccccn1 | i | 1 | i | i | -3 | i
CCOc1ccc2nc(/N=C/c3c(C)[nH]n(-c4ccc(C)cc4)c3=O)sc2c1 | i | 0.74 | 40* | i | 71* | i
CCN(CC)c1ccc(S(=O)(=O)N2CCOCC2)cc1NC(=O)Nc1ccccc1 | i | / | / | / | / | /
Cn1cccc1C(=O)OCC(=O)N1CCN(c2ccccc2)CC1 | i | / | / | / | / | /
CCc1ccc(NC(=S)N(Cc2cccnc2)Cc2ccco2)cc1 | i | -0.22 | i | i | 6.0* | i
C=CCn1c(=S)[nH]c2scc(-c3cccs3)c2c1=O | i | 0.74 | 53* | i | 41* | i
CNc1c([N+](=O)[O-])cnn1-c1ccc(Cl)cc1 | i | 1.2 | i | i | -6 | -7.9*
Cc1ccc(NC(=O)CSc2nnc(Cc3csc(C)n3)o2)cc1 | i | / | / | / | / | /
CCOCCCNC(=O)C(NC(=O)Cc1cccs1)c1ccc(C)cc1 (configuration not stated) | i | 0.23 | i | i | 12* | i
Cc1ccc(-c2nc3cccnc3o2)cc1NC(=O)COc1ccc(C(C)(C)C)cc1 | i | 0 | i | 9* | -6 | i
Cc1ccc2oc(-c3cccc(NC(=S)NC(=O)c4cccs4)c3)nc2c1 | i | 0.68 | i | i | -6 | i
N#Cc1nc(-c2cccc3ccccc23)oc1NCCN1CCCCC1 | i | -4.9* | i | i | -22 | i
Cc1ccc(S(=O)(=O)N[C@H](C(=O)Oc2ccc3c(C(F)(F)F)cc(=O)oc3c2)c2ccccc2)cc1 | i | -0.62 | i | 9* | -6 | i
COc1cccc(CCNS(=O)(=O)CCNC(=O)c2cccc(OC)c2)c1 | i | -2 | i | i | -5 | i
Cc1cc(NCCCn2ccnc2)n2nc(C)c(-c3ccccc3)c2n1 | i | -3.9 | i | 6* | -15 | i
N=c1n(CCN2CCCCC2)c2ccccc2n1CC(=O)c1ccc(Cl)c(Cl)c1 | i | -4.8* | i | i | -25 | i

High-throughput results as filed in PubChem BioAssay.
